Screens (PubChem BioAssay)
Sampled rows, rich in hits. Any-hit rate of the full collection: about 1.9%.
KLK7 zymogen act = activates the human kallikrein-7 zymogen; P49862; purified proKLK7, EDANS-DABCYL substrate fluorescence; 100% is mature enzyme control, 0% vehicle; activation, % at 7 µM; actives 0.9% (n = 370,000); AID 652039;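 active means activation above the mean of all tested compounds plus 3 SD, computed per campaign excluding outliers beyond control limits, cut at about 13% in these data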
Target sequence (P49862 whole entry, looked up): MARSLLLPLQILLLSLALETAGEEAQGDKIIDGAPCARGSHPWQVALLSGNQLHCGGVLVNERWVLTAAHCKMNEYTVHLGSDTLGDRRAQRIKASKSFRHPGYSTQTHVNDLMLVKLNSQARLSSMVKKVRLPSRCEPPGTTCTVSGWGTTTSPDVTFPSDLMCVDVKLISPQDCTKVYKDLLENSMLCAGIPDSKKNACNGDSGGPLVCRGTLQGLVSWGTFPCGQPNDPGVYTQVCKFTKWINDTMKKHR
V-ATPase pH = regulators of yeast V-ATPase proton transport; S. cerevisiae, pHLuorin cytosolic pH fluorescence; actives 0.37% (n = 350,000); response, % at 10 µM; in the data active means response mostly above about 7.3%, no sharp cut-off; inactive means mostly below about 5.4%; further: actives read high
T cell HTS = T cell immune modulators affecting CD8 T cell-vesicle binding | 2C CD8+ T cell-vesicle binding, flow cytometry; hits give low values | response (vesicle binding), % at 7 µM | actives 0.068% (n = 330,000) | AID 2052;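 active means response, share of CD8 T cells binding vesicles, and their 90th percentile fluorescence all below set limits, cut at about 80% in these data, passing the limit was not always enough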;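 further: values below 100% mean blocked vesicle binding to the CD8+ T cells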
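Material: murine 2C transgenic CD8+ T lymphocytes / Also added: QL9-peptide-loaded Drosophila micro-vesicles bearing Ld, ICAM-1 and B7-1 / Schedule: binding step 1.5 h, 37 °C, antibody labelling 20 min, ice / Signal: flow cytometry, PE anti-B7-1 (FL2) versus Alexa647 anti-CD8 (FL8), PFA-fixed / Evaluation: percent CD8+ FL2 mean versus row control / Benchmarks: naked versus QL9-loaded vesicles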
Rce1 inhib = blocks yeast Ras-converting enzyme | yeast membranes, quenched prenylated peptide cleavage fluorescence | calls only | actives 0.27% (n = 290,000);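 active means fall in fluorescence gain of 50% or more versus controls, with final raw signal at or below 3038400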;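 further: plate controls were neutral control wells for no effect and wells lacking membranes for full effect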
Target sequence (Q03530 whole entry, looked up): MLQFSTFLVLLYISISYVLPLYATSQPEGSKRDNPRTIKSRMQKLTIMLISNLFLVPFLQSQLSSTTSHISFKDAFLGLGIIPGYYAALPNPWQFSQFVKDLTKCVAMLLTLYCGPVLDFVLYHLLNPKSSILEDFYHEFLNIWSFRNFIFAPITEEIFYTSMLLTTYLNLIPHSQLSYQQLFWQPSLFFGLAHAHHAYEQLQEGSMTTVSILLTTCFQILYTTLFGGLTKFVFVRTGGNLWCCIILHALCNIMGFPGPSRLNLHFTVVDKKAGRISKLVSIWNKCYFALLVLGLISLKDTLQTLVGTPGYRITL
MIN6 prolif-1 = induces beta-cell replication in MIN6 cells | MIN6 cells proliferation, ATPlite luminescence, 48 h; cells starved in 0.2% serum; 100% = growth in 10% serum | proliferation, % at 10 µM | AID 2380 | actives 0.29% (n = 330,000);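 active means compounds whose signal lies at least 3.5 SD above the mean of all wells on their plate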;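 further: 0% = DMSO-treated cells in low-serum medium and 100% = 10% serum control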
Yeast superoxide = lowers age-related superoxide in aged yeast cells. superoxide response (% of plate mean), % at 10 µM. actives 0.18% (n = 330,000). S. cerevisiae aged cells, superoxide DHE fluorescence; hits give low values. AID 2690;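 active means superoxide response under a set limit, about three screen SD below normal, cut at about 65% in these data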;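 further: yeast aged for seven days with compound at 30 °C before DHE staining; 100% = average MFI of all compound-treated wells on the plate with controls excluded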
MIN6 prolif-2 = confirmation of inducers of beta-cell replication in MIN6 cells; shares compounds with MIN6 prolif-1; proliferation increase, % at 50 µM; AID 463095; 920 tested, under 10 active; MIN6 beta-cell proliferation, ATPlite luminescence, 48 h; cells kept in 0.2% serum; scaled between 0.2% and 10% serum;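 active means proliferation increase above 40% at any of the four tested concentrations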
Starred values were filed as active, the others as inactive; i = inactive; . = no result given; + = active, no number.

SMILES	KLK7 zymogen act	V-ATPase pH	T cell HTS	Rce1 inhib	MIN6 prolif-1	Yeast superoxide	MIN6 prolif-2
COC(=O)[C@]12C[C@H](CC(=O)NCCC(C)C)C(=O)N(Cc3ccccc3)C1=C[C@H](COCc1ccccc1)O[C@@H]2C	-1	.	.	.	.	.	.
COc1ccc(C2=Nn3c(nnc3-c3ccccc3C(F)(F)F)SC2)cc1OC1CCOC1 (configuration not stated)	0	1	330	.	8.8*	116	-6
CCCc1cc(=O)oc2c3c(cc(OCC(=O)NCc4ccccn4)c12)OC(C)(C)CC3	-12	2	180	i	0	107	.
COc1cc(C(=O)OCC(=O)N2c3ccccc3NC(=O)C2(C)C)ccc1OCC(C)C	1	1	517	i	-4	107	.
COC(=O)c1ccccc1NC(=O)c1cc(-c2ccc(C)cc2)on1	.	-5	342	i	8.3*	104	0
COc1ccc(CCNC(=O)CNC(=O)c2ccc(Br)o2)cc1OC	0	1	380	i	13*	97	2
CCOc1ccc(Nc2nc(C)cc(C)c2C#N)cc1	1	0	0	i	6.3*	101	2
c1ccc2c(c1)nc(N1CCCCCC1)c1nncn12	1	.	.	.	.	.	.
COc1ccccc1N1CCN(C(=O)c2cc3c(s2)CCC3)CC1	0	0	680	i	-4	111	.
CCOC(=O)[C@@H]1[C@H]2COc3ccc(Br)cc3[C@@H]2N2C(=O)N(c3cccc(Cl)c3)C(=O)[C@@]12C	0	3	239	.	-4	117	.
CCOC(=O)N1CCC(NC(=O)c2ccc3c(c2)N(Cc2ccccc2)CCS3)CC1	-10	0	140	i	1	100	.
CCOCc1[nH]c(=S)[nH]c(=O)c1Cc1ccc(OCC)cc1	0	2	523	i	0	93	.
O=C(NC1CCCC1)C1CCCN(S(=O)(=O)c2cccc3cccnc23)C1 (configuration not stated)	0	1	298	i	9.5*	105	1
CCn1cc(CN(C)S(=O)(=O)c2cccc([N+](=O)[O-])c2)cn1	0	-2	153	i	7.2*	134	-1
CC(=O)c1cnc2c(-c3ccc(Cl)cc3)cnn2c1C	0	-8	247	.	1	105	.
O=C1C(=O)N(CCCn2ccnc2)C(c2ccc(Br)cc2)/C1=C(\O)c1ccc2c(c1)OCCO2 (configuration not stated)	0	2	405	i	-1	100	.
CC(Oc1ccccc1Cl)C(=O)Nc1ccc(S(=O)(=O)N2CCCC2)cc1 (configuration not stated)	0	1	53	i	5	97	.
CCC(C)NC(=O)CCSc1ccc(C)cc1 (configuration not stated)	0	1	283	i	0.0*	93	1
COc1ccc(NC(=O)CN(C)C(=O)CNC(=O)c2cccs2)cc1	0	-1	777	i	1	103	.
CCc1cccc(CC)c1N(COC)C(=O)Cn1nnc2ccccc21	0	-3	657	i	9.7*	111	-3
c1ccc(NN=C(c2ccccc2)c2cccs2)cc1	-1	1	.	.	.	.	.
Cn1c(=O)c2cc(S(=O)(=O)N3CCN(CCO)CC3)ccc2n(C)c1=O	-1	.	.	.	.	.	.
COC(=O)C1=C(Cn2cnc3ccccc32)NC(=O)NC1c1cc(C)ccc1C (configuration not stated)	0	-4	320	i	5.4*	96	-6
COc1ccc(CC(=O)N2CCN(c3ccc(C4=NNC(=O)CC4C)cc3)CC2)cc1 (configuration not stated)	3	0	228	i	4.6*	101	-1
CN(C)CCCN1C(=O)c2cccc3cccc(c23)C1=O	2	-1	370	+	0	101	.
SMILES	KLK7 zymogen act	V-ATPase pH	T cell HTS	Rce1 inhib	MIN6 prolif-1	Yeast superoxide	MIN6 prolif-2
CCn1c(=O)n(CC)c2cc(N3CCCC3)c(NC(=O)c3cccc(OC)c3)cc21	-1	-3	378	i	17*	96	-6
Cc1ccc(-n2c(C)c([N+](=O)[O-])c3ccc(O)cc32)cc1	-1	.	147	i	7.7*	90	-6
Cc1ccc(CNC(=O)C2CCCN(C(=O)Nc3ccc(F)cc3)C2)cc1 (configuration not stated)	-1	-6	186	i	10*	88	0
COc1cc(/C=N/NC(=O)CN(Cc2ccccc2)S(=O)(=O)c2ccc3c(c2)OCCO3)ccc1O	-3	-2	434	i	0.0*	98	-5
CCN(CC)CCn1c(SCC(=O)Nc2cccc(OC)c2)nc2c(sc3ccccc32)c1=O	-1	-2	287	i	-6	111	.
CC1CCCCN1S(=O)(=O)c1ccc2c(c1)C(C)(C)C(=O)N2C (configuration not stated)	1	1	189	i	6	103	.
COC(=O)CSc1nnc(-c2ccco2)n1-c1ccc(C)cc1	0	-2	494	i	7.4*	131	2
COc1ccc(/C=N/n2cnc3c([nH]c4ccccc43)c2=O)cc1COc1ccccn1	.	.	i	i	8.3*	99	3
COc1ccc(-c2oc3c(c2C(=O)OCCCO)C(OCCCCCO)CCC3)cc1 (configuration not stated)	2	.	.	.	.	.	.
Cc1ccc(C(=O)Nc2ccc(N3CCCC3)cc2)cc1	-2	0	239	i	-1	93	.
O=C(CN1CCN(c2nc(-c3ccccc3)cs2)CC1)Nc1ccc(Cl)c(Cl)c1	0	.	.	.	.	.	.
Cc1ccc(C(=O)c2oc3ccc(Cl)cc3c2NC(=O)CN2CCN(C)CC2)cc1	0	0	272	i	-7	129	.
CN(c1ccc(C(=O)Nc2cccnc2)cc1)S(=O)(=O)c1ccccc1	0	-2	292	.	0.0*	106	2
N#CCC[C@H]1CC[C@]2(CCCN(c3ccccc3)C2)O1	0	.	.	.	.	.	.
N#CCC[C@H]1CC[C@]2(CCCN(C(=O)c3ccc4ccccc4n3)C2)O1	1	.	.	.	.	.	.
COc1ccc(C(=O)N2CCC2)cc1S(=O)(=O)NCc1ccc(Cl)cc1	0	-4	184	.	8.2*	94	-2
COc1ccc(-c2nnc(SCC(=O)N3CCOCC3)o2)cc1OC	0	1	354	i	8.5*	133	2
O=C(NC1CCCCC1)C1CCC(=O)N(C2CC2)C1 (configuration not stated)	0	0	127	i	11*	111	-1
COc1ccc(/C=C/C(=O)Nc2cc(S(=O)(=O)N3CCOCC3)ccc2N2CCCC2)cc1OC	1	1	804	i	7.3*	97	1
COc1ccc(/C=C/C(=O)OCC(=O)NC2CCCC2)cc1OC	3	0	344	.	11*	107	4
